The list is not random: actives were taken first. Their share in the collection is about 4%.
OX1R antag-1 = human HCRTR1 antagonism; CHO/OX1R cells, Fluo-8 calcium fluorescence, orexin A; inhibition, % at 5 µM; 330,000 compounds, 0.43% hits;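 active means inhibition above its plate's threshold, mean inhibition of all tested compounds on the plate plus 3 SD, cut at about 37% in these data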
Target sequence (O43613 whole entry, looked up): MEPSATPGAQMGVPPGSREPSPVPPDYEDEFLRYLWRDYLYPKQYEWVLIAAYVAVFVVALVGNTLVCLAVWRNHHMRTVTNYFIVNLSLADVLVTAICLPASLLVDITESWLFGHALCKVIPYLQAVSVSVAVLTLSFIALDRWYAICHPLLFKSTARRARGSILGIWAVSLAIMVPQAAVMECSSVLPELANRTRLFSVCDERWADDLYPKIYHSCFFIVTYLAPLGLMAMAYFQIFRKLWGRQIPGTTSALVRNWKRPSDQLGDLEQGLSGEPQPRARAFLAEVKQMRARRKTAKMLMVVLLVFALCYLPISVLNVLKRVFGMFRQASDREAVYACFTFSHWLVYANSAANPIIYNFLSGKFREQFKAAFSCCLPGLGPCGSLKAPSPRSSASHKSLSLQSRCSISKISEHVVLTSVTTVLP
TAAR1 ag = agonists of human TAAR1; AID 624467; 360,000 compounds, 0.99% hits; CHO RD-HGA16 TAAR1, Fluo-8 calcium fluorescence; vehicle wells 0%, saturating PEA agonist 100%; activation, % at 3 µM;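 active means activation above the mean activation of all test compounds in the run plus 3 SD, cut at about 38% in these data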
Target sequence (Q96RJ0 whole entry, looked up): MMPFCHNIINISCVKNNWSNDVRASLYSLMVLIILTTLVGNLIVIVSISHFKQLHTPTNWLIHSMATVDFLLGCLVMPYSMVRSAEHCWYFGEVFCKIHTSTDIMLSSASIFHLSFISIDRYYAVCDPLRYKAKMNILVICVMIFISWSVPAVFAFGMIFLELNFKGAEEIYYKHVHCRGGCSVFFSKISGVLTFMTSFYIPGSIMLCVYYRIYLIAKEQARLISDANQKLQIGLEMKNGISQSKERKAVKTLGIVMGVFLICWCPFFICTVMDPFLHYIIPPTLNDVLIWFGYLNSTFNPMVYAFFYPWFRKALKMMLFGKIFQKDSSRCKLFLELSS
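test system = CHO RD-HGA16 cells carrying human TAAR1 plus Gα16 | schedule = 17-24 h seeding, 75 min 37 °C dye, 30 min RT | compound dosing = 3 µM single concentration | control set = DMSO and PEA EC100 | replicates = n 1 | signal = Fluo-8 fluorescence, 5 s baseline then 140 s kinetic read | measure = percent activation vs PEA EC100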
CHO parental Ca = counter-screen: ATP calcium response change in parental CHO cells; parental CHO-K1, ATP-induced calcium, Fluo-8 fluorescence; inhibition, % at 5.6 µM; 330,000 compounds, 0.63% hits;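 active means inhibition above that plate's mean sample inhibition plus 3 SD, cut at about 26% in these data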
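Material: Parental CHO cells | Reagent: ATP | Compound dosing: Single nominal dose of 5.6 µM per compound | Detection: Intracellular calcium via Fluo-8 no-wash fluorescent dye | Read-out: % inhibition of ATP-induced calcium mobilization | Benchmarks: Low control ATP plus DMSO, high control DMSO only | Replicates: Singlicate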
TAAR1 antagonist = human TAAR1 antagonism | inhibition, % at 3 µM | Q96RJ0 | CHO RD-HGA16 TAAR1, Fluo-8 calcium fluorescence, antagonist | 360,000 compounds, 1.5% hits;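 active means inhibition above a per-plate cutoff, the mean inhibition of test compounds on that plate plus 3 SD, cut at about 49% in these data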
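Material: RD-HGA16 CHO cells with stable hTAAR1 and Gα16; Dosing: single nominal final test compound concentration of 3 µM; Schedule: seeding 17-24 h prior, 75-min 37 °C, 30-min RT dye loading; Detection: kinetic Fluo-8 calcium fluorescence measurement; Measure: % inhibition from peak post-agonist over basal fluorescence ratio; Benchmarks: vehicle and agonist controls.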
OX1R antag-2 = antagonists of human orexin 1 receptor (OX1R); OX1R-expressing cells, FRET antagonist read-out; inhibition, % at 6.6 µM; 330,000 compounds, 1.8% hits; AID 485270; in the data active means inhibition mostly above about 38%, no sharp cut-off; inactive means mostly below about 40%
OX1R Fluo8 conf = OX1R (human) antagonism, confirmed | shares compounds with OX1R antag-1 | CHO/OX1R cells, orexin A calcium Fluo-8 fluorescence | inhibition, % at 5 µM | 1,100 compounds, 38% hits; in the data active means inhibition above about 29%
CHO Ca counter = signal in parental CHO cells, OX1R antagonist counter-screen. shares compounds with OX1R antag-1. parental CHO-K1, ATP-induced calcium, Fluo-8 fluorescence. inhibition, % at 5.6 µM. 1,100 compounds, 9.3% hits;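 active means inhibition above a per-plate limit, the mean inhibition of that plate's test compounds plus 3 SD, cut at about 25% in these data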
OX1R HTRF confirm = OX1R (human) antagonism, HTRF confirmed | OX1R-expressing cells, HTRF antagonist assay | AID 492964 | inhibition, % at 6.6 µM | shares compounds with OX1R antag-2 | 1,800 compounds, 49% hits; in the data active means inhibition above about 55%;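 further: CHO cells expressing OX1R stimulated with orexin A at about EC80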
CHO-K1 HTRF = signal in parental CHO-K1 cells, OX1R antagonist counter-screen | inhibition, % at 6.6 µM | HTRF counterscreen | 1,800 compounds, 48% hits | shares compounds with OX1R antag-2 | AID 493232; in the data active means inhibition above about 17%
Each line names hits and unclear results; the compound was inactive in the other large screens (follow-up assays come after a bar, where shown).

COc1ccc(NC(=O)CN(C)C(=O)C2CC(=O)N(CCc3ccc(OC)c(OC)c3)C2)cc1 (stereo not drawn)	none (no result: OX1R antag-1, CHO parental Ca, OX1R antag-2)
COc1ccccc1CCC(=O)OCC(=O)c1c(N)n(CC(C)C)c(=O)n(C)c1=O	OX1R antag-2 49 | OX1R Fluo8 conf 40 | CHO Ca counter inactive | OX1R HTRF confirm inactive | CHO-K1 HTRF inactive
COC(=O)C1=C(C)N(Cc2cccc(C(F)(F)F)c2)C(=NCc2ccc(OC)cc2)NC1c1ccc(Cl)cc1 (stereo not drawn)	none (no result: OX1R antag-1, CHO parental Ca, OX1R antag-2)
CCn1c(SCC(=O)Nc2ccc3c(c2)c2ccccc2n3CC)nnc1-c1cnccn1	OX1R antag-1 91, OX1R antag-2 89 | OX1R Fluo8 conf 68 | CHO Ca counter inactive | OX1R HTRF confirm 92 | CHO-K1 HTRF inactive
O=C(CSc1cn(CCNC(=O)c2cccs2)c2ccccc12)NCC1CCCO1 (stereo not drawn)	none
O=C1c2ccccc2S(=O)(=O)c2cc(N3CCN(c4ccccc4)CC3)ccc21	none
Cc1ccccc1S(=O)(=O)N1[C@@H](c2ccc(Br)cc2)C(C(=O)O)=CC[C@H]1c1ccc(Cl)cc1	none
CN(Cc1c(C(=O)N/N=C/c2cccc(O)c2)nnn1-c1nonc1N)c1ccccc1	OX1R antag-1 84, OX1R antag-2 87 (no result: TAAR1 ag, TAAR1 antagonist) | OX1R Fluo8 conf 71 | CHO Ca counter inactive | OX1R HTRF confirm 88 | CHO-K1 HTRF inactive
COc1ccc(OC)c(NC(=O)c2csc(Cl)c2OC)c1	OX1R antag-1 80, OX1R antag-2 105 | OX1R Fluo8 conf inactive | CHO Ca counter inactive | OX1R HTRF confirm 82 | CHO-K1 HTRF inactive
CCn1c2ccccc2c2cc(NC(=O)c3cccc(OC)c3)ccc21	OX1R antag-1 97, OX1R antag-2 104 (no result: TAAR1 ag, TAAR1 antagonist) | OX1R Fluo8 conf 97 | CHO Ca counter inactive | OX1R HTRF confirm 103 | CHO-K1 HTRF inactive
Cc1ccsc1/C=N/N=C1\C(=O)Nc2ccccc21	OX1R antag-2 91 | OX1R Fluo8 conf 36 | CHO Ca counter inactive | OX1R HTRF confirm 93 | CHO-K1 HTRF inactive
CCn1c(C)c(C)c2cc(C(=O)Nc3cccc(Cl)c3)ccc21	OX1R antag-2 121 | OX1R Fluo8 conf inactive | CHO Ca counter inactive | OX1R HTRF confirm 85 | CHO-K1 HTRF inactive
Cc1cc(OCC(=O)NNC(=O)c2cccnc2)cc(C)c1Cl	none (no result: OX1R antag-1, CHO parental Ca, OX1R antag-2)
Cc1nc2cc(NC(=O)COc3ccccc3C#N)ccc2n1-c1ccccc1	OX1R antag-1 102, OX1R antag-2 122 | OX1R Fluo8 conf 83 | CHO Ca counter inactive | OX1R HTRF confirm 92 | CHO-K1 HTRF inactive
CCn1c2ccccc2c2cc(NC(=O)c3cccc(OC)c3OC)ccc21	OX1R antag-1 64, OX1R antag-2 87 | OX1R Fluo8 conf 74 | CHO Ca counter inactive | OX1R HTRF confirm 91 | CHO-K1 HTRF inactive
Nc1ncc(Br)cc1S(=O)(=O)NCCC(=O)Nc1cccc(Cl)c1	none
CC(C)(C)c1ccc(S(=O)(=O)Nc2ccccn2)cc1	none
Cc1c(Cl)cccc1NC(=O)N1CCCN(c2nc(-c3ccccc3)ns2)CC1	OX1R antag-2 80 | OX1R Fluo8 conf inactive | CHO Ca counter inactive | OX1R HTRF confirm inactive | CHO-K1 HTRF inactive
Cc1nc(SCC(=O)N2CC(=O)Nc3ccccc32)nc(C)c1C	none
COc1ccc(Br)cc1C(=O)Nc1ccc(Cc2ccncc2)cc1	none
CC(/C=N/NC(=O)c1ccc(Cn2cc([N+](=O)[O-])cn2)o1)=C\c1ccccc1	none
C/C(=N\NC(=O)c1nnn(-c2nonc2N)c1CN(C)c1ccccc1)c1cccs1	OX1R antag-2 53 | OX1R Fluo8 conf inactive | CHO Ca counter inactive | OX1R HTRF confirm 79 | CHO-K1 HTRF inactive
O=C1COc2ccc(S(=O)(=O)N3CCN(c4ccccc4)CC3)cc2N1	none
CC(C)(CNC(=O)c1ccc([N+](=O)[O-])c(Cl)c1)CNC(=O)c1ccc([N+](=O)[O-])c(Cl)c1	OX1R antag-1 41, OX1R antag-2 85 | OX1R Fluo8 conf inactive | CHO Ca counter inactive | OX1R HTRF confirm inactive | CHO-K1 HTRF 18
Cc1cccc(NC(=O)c2cc(-c3cc(C)cc(C)c3O)n[nH]2)c1	OX1R antag-2 64 | OX1R Fluo8 conf inactive | CHO Ca counter inactive | OX1R HTRF confirm 69 | CHO-K1 HTRF inactive
Cc1ccc(/C=N/NC(=O)c2nnn(-c3nonc3N)c2CN(C)c2ccccc2)s1	OX1R antag-2 79 | OX1R Fluo8 conf inactive | CHO Ca counter inactive | OX1R HTRF confirm 86 | CHO-K1 HTRF inactive
COc1cccc(C(=O)NC2CC3CCC(C2)N3Cc2ccccc2)c1 (stereo not drawn)	none
Cc1nc2ccc3nc(NC(=O)c4ccco4)sc3c2s1	OX1R antag-1 61, OX1R antag-2 72 | OX1R Fluo8 conf inactive | CHO Ca counter inactive | OX1R HTRF confirm 84 | CHO-K1 HTRF inactive
COc1ccc(OC)c(NC(=O)c2cc3ccccc3o2)c1	OX1R antag-1 41, OX1R antag-2 85 | OX1R Fluo8 conf inactive | CHO Ca counter inactive | OX1R HTRF confirm inactive | CHO-K1 HTRF inactive
COc1ccccc1CNS(=O)(=O)c1ccc2c(c1)CC(C)N2C(=O)C1CCC1 (stereo not drawn)	OX1R antag-1 55, OX1R antag-2 60 | OX1R Fluo8 conf 30 | CHO Ca counter inactive | OX1R HTRF confirm 68 | CHO-K1 HTRF inactive
CCOC(=O)C1=C(COC(=O)c2ccc3ccccc3c2O)NC(=O)NC1C (stereo not drawn)	OX1R antag-1 101, OX1R antag-2 104 | OX1R Fluo8 conf 100 | CHO Ca counter inactive | OX1R HTRF confirm 91 | CHO-K1 HTRF inactive
Cc1cccc(NC(=S)NCc2ccc3c(c2)OCO3)c1C	none
COc1ccc(/C=C/c2nc(N)nc(-c3ccccc3O)n2)cc1OC	OX1R antag-1 63, OX1R antag-2 87 | OX1R Fluo8 conf 70 | CHO Ca counter inactive | OX1R HTRF confirm 92 | CHO-K1 HTRF inactive
COc1cc(Cl)c(C)cc1NC(=O)c1cccc(OC)c1OC	OX1R antag-2 70 | OX1R Fluo8 conf inactive | CHO Ca counter inactive | OX1R HTRF confirm 82 | CHO-K1 HTRF inactive
COc1ccc(OC)c(NC(=O)c2cc(OC(C)=O)cc(C(=O)Nc3cc(OC)ccc3OC)c2)c1	OX1R antag-2 85 | OX1R Fluo8 conf 54 | CHO Ca counter inactive | OX1R HTRF confirm 85 | CHO-K1 HTRF inactive
O=Cc1ccc(-c2ccc(F)cc2)o1	none
CCN(Cc1ccccc1)Cc1nnnn1Cc1ccccc1	none
COc1ccc(CNC(=S)Nc2ccccc2-c2ccccc2)cc1	none (no result: TAAR1 ag, TAAR1 antagonist)

Screening data deposited in PubChem by The Scripps Research Institute Molecular Screening Center.
